# Reference: ChEMBL document CHEMBL1155077, “Kinesin spindle protein (KSP) inhibitors. 9. Discovery of (2S)-4-(2,5-difluorophenyl)-n-[(3R,4S)-3-fluoro-1-methylpiperidin-4-yl]-2-(hydroxymethyl)-N-methyl-2-phenyl-2,5-dihydro-1H-pyrrole-1-carboxamide (MK-0731) for the treatment of taxane-refractory cancer” (J Med Chem, 2008)
# pEC50, pIC50: −log10 of the molar value. Calls of active or inactive are those of the source. The calls are words filed in the database; no cut-off is given here.
# Assays:
# [1] = Toxicity in clr:NU/NU-nuBR mouse assessed as maximum tolerated dose after 24 hrs; format: organism-based; conditions: in vivo
# How it was run: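 Naive, non-xenografted mice, in a large cohort. Drug was given by continuous delivery from subcutaneously implanted osmotic minipumps over 24 h. The maximum tolerated dose was set with survival as the end point, and peripheral blood counts were followed to assess myelosuppression.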
# [2] = Inhibition of tubulin polymerization at 20 uM
# How it was run: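 Tubulin at 2.5 mg/mL with 0.5 mM GTP in 80 mM K-PIPES pH 6.8, 1 mM MgCl2, 1 mM EGTA; compound at 20 µM final from DMSO; 37 °C. Light scattering read at 320 and 340 nm every 30 s for 75 min, with paclitaxel and colchicine (20 µM) controls.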
# [3] = species: Mus musculus; assay: Toxicity in naive mouse assessed as neutopenia after 6 days; format: organism-based; conditions: in vivo, 144 h
# How it was run: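 Naive mice dosed under protocols varying dose, vehicle and frequency, with survival as the end point; peripheral blood counts, including neutrophils, followed after dosing.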
# [4] = Half life in rat at 1 mg/kg, iv; format: ADME, organism-based; set-up: dose 1 mg/kg, route intravenous; conditions: in vivo
# [5] = target: T1, Kinesin-1 heavy chain (Homo sapiens, UniProt P33176); assay: Inhibition of cloned human uKHC
# T1 sequence (P33176 whole entry): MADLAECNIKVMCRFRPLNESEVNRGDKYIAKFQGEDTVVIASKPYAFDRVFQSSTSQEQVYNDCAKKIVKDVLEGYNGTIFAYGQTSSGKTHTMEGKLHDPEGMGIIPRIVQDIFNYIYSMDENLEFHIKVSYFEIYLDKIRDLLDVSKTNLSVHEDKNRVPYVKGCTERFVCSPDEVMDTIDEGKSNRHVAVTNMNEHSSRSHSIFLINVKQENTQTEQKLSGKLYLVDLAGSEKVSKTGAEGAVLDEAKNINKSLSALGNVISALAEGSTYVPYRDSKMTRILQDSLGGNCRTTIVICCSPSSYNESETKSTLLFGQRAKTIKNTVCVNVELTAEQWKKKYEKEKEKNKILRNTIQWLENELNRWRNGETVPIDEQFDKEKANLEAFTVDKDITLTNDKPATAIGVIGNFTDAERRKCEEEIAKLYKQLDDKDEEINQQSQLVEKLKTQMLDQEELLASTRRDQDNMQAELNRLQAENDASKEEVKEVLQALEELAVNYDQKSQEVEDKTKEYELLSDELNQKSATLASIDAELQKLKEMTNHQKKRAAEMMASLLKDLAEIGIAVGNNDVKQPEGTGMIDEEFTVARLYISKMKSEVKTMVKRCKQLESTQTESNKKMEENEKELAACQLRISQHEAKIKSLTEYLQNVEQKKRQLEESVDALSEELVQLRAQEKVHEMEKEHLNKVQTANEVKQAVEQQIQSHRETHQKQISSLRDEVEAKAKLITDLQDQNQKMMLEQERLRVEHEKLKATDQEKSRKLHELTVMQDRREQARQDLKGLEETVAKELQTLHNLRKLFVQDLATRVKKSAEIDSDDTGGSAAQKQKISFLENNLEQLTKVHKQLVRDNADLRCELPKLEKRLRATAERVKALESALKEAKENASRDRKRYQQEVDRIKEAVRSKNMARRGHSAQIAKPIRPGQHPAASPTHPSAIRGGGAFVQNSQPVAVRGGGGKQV
# [6] = target: Kinesin-like protein KIF14 (Homo sapiens, UniProt Q15058); assay: Inhibition of cloned human Kif14
# Chain of Kinesin-like protein KIF14 (Q15058 whole entry): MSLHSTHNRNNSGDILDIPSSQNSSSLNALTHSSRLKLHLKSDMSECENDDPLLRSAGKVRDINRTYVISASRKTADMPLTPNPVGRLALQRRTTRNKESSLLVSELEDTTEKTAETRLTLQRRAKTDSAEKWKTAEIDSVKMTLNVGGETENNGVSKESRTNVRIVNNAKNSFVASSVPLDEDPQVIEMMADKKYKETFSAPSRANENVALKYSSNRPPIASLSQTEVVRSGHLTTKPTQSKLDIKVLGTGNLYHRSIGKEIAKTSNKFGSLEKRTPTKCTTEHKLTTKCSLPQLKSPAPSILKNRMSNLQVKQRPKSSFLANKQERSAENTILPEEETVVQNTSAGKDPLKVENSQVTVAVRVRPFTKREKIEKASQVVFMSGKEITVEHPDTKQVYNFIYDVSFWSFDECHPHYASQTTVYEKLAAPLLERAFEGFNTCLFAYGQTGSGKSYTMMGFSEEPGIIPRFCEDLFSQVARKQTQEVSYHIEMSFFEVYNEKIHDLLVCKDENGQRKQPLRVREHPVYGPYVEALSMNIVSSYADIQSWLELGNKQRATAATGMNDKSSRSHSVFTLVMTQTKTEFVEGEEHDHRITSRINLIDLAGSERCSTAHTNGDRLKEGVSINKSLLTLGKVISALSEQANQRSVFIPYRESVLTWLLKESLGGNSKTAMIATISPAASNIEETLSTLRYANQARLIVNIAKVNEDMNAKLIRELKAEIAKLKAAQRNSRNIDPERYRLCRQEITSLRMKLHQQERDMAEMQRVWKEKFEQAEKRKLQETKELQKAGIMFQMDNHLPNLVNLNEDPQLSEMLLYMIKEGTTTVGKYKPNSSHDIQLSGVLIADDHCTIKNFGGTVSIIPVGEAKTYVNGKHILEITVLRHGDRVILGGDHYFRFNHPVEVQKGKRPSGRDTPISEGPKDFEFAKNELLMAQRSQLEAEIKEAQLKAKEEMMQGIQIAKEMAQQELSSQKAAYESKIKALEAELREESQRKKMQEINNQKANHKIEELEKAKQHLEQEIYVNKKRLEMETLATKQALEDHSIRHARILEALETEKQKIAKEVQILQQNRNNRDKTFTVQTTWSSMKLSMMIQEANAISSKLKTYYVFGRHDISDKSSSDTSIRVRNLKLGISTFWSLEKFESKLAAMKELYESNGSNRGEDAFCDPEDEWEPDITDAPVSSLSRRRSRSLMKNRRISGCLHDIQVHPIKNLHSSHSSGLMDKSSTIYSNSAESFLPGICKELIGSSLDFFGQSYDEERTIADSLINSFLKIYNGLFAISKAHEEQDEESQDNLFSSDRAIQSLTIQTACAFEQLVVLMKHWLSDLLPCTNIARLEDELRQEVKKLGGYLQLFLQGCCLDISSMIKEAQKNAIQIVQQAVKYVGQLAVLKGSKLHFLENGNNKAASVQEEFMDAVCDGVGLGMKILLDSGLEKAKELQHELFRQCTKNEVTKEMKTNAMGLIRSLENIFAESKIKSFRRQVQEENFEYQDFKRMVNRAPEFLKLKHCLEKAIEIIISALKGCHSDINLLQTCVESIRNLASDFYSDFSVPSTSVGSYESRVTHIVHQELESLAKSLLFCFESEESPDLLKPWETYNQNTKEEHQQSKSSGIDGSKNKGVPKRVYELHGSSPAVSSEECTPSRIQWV
# [7] = target: Kinesin-like protein KIF3A (Homo sapiens, UniProt Q9Y496); assay: Inhibition of cloned human Kif3A
# Chain of Kinesin-like protein KIF3A (Q9Y496 whole entry): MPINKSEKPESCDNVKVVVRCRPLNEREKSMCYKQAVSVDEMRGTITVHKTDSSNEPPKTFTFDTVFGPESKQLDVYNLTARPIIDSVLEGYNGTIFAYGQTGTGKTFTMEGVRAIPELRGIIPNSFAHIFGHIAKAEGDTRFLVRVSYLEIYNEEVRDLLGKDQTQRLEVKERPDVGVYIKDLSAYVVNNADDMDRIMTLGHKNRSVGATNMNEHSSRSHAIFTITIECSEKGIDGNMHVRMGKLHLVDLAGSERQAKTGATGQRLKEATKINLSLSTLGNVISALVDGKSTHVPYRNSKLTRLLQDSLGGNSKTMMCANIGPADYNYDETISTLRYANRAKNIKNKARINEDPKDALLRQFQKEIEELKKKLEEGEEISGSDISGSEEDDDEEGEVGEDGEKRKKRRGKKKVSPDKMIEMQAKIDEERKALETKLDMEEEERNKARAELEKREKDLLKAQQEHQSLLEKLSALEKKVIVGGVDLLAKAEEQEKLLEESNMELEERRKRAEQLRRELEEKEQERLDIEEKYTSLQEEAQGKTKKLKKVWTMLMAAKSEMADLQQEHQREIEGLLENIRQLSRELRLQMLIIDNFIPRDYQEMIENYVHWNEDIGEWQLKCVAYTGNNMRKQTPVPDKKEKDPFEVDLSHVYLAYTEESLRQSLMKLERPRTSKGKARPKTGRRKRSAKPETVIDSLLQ
# [8] = Aqueous solubility at pH 4.3; format: physicochemical; conditions: aqueous solution
# [9] = test system: A2780; assay: Induction of mitotic arrest in human A2780 cells […] clr:NU/NU-nuBR mouse assessed as minimum plasma concentration required to induce maximum mitotic arrest after 22 hrs; format: functional
# [10] = Half life in dog at 0.4 mg/kg, iv; format: ADME, organism-based, Canis lupus familiaris; set-up: dose 0.4 mg/kg, route intravenous; conditions: in vivo
# [11] = Half life in rhesus monkey at 0.4 mg/kg, iv; format: ADME, organism-based, Macaca mulatta; set-up: dose 0.4 mg/kg, route intravenous; conditions: in vivo
# [12] = Volume of distribution at steady state in dog at 0.4 mg/kg, iv; format: ADME, organism-based, Canis lupus familiaris; set-up: dose 0.4 mg/kg, route intravenous; conditions: in vivo, read-out: Vdss
# [13] = Ratio of IC50 for induction of mitotic arrest in human […] to IC50 for induction of mitotic arrest in […] human KB-V-1 cells; format: functional
# How it was run: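 Phospho-nucleolin mitotic-arrest assay in parental KB-3-1 and MDR1-overexpressing KB-V-1 cells (>500-fold higher MDR1 mRNA). Cells were treated in triplicate for 16 h across 10 000 to 0.1 nM (11-point, half-log series; 0.1% DMSO final). Total nucleolin was bead-captured from lysates and phospho-nucleolin detected by TG3 antibody plus a ruthenium-labelled secondary. Ratio = IC50 (KB-V-1) / IC50 (KB-3-1).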
# [14] = Volume of distribution at steady state in rhesus monkey at 0.4 mg/kg, iv; format: ADME, organism-based, Macaca mulatta; set-up: dose 0.4 mg/kg, route intravenous; conditions: in vivo, read-out: Vdss
# [15] = Effect on […] formation in human […] cells assessed as mitotic spindles at 50 nM after 16 hrs by fluorescence microscopy; format: functional
# How it was run: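 A2780 cells grown in slide chambers, exposed 16 h to 5 or 50 nM compound or 0.1% DMSO. Fixed/permeabilized in PIPES buffer pH 6.8 with Triton X-100 and 4% formaldehyde, blocked with 2% BSA, stained with anti-α-tubulin (DM1, 12 h 4 °C), FITC secondary and Hoechst 33342; spindles viewed by fluorescence microscopy.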
# [16] = target: Centromere-associated protein E (Homo sapiens, UniProt Q02224); assay: Inhibition of cloned human CENP-E
# Chain of Centromere-associated protein E (Q02224 whole entry): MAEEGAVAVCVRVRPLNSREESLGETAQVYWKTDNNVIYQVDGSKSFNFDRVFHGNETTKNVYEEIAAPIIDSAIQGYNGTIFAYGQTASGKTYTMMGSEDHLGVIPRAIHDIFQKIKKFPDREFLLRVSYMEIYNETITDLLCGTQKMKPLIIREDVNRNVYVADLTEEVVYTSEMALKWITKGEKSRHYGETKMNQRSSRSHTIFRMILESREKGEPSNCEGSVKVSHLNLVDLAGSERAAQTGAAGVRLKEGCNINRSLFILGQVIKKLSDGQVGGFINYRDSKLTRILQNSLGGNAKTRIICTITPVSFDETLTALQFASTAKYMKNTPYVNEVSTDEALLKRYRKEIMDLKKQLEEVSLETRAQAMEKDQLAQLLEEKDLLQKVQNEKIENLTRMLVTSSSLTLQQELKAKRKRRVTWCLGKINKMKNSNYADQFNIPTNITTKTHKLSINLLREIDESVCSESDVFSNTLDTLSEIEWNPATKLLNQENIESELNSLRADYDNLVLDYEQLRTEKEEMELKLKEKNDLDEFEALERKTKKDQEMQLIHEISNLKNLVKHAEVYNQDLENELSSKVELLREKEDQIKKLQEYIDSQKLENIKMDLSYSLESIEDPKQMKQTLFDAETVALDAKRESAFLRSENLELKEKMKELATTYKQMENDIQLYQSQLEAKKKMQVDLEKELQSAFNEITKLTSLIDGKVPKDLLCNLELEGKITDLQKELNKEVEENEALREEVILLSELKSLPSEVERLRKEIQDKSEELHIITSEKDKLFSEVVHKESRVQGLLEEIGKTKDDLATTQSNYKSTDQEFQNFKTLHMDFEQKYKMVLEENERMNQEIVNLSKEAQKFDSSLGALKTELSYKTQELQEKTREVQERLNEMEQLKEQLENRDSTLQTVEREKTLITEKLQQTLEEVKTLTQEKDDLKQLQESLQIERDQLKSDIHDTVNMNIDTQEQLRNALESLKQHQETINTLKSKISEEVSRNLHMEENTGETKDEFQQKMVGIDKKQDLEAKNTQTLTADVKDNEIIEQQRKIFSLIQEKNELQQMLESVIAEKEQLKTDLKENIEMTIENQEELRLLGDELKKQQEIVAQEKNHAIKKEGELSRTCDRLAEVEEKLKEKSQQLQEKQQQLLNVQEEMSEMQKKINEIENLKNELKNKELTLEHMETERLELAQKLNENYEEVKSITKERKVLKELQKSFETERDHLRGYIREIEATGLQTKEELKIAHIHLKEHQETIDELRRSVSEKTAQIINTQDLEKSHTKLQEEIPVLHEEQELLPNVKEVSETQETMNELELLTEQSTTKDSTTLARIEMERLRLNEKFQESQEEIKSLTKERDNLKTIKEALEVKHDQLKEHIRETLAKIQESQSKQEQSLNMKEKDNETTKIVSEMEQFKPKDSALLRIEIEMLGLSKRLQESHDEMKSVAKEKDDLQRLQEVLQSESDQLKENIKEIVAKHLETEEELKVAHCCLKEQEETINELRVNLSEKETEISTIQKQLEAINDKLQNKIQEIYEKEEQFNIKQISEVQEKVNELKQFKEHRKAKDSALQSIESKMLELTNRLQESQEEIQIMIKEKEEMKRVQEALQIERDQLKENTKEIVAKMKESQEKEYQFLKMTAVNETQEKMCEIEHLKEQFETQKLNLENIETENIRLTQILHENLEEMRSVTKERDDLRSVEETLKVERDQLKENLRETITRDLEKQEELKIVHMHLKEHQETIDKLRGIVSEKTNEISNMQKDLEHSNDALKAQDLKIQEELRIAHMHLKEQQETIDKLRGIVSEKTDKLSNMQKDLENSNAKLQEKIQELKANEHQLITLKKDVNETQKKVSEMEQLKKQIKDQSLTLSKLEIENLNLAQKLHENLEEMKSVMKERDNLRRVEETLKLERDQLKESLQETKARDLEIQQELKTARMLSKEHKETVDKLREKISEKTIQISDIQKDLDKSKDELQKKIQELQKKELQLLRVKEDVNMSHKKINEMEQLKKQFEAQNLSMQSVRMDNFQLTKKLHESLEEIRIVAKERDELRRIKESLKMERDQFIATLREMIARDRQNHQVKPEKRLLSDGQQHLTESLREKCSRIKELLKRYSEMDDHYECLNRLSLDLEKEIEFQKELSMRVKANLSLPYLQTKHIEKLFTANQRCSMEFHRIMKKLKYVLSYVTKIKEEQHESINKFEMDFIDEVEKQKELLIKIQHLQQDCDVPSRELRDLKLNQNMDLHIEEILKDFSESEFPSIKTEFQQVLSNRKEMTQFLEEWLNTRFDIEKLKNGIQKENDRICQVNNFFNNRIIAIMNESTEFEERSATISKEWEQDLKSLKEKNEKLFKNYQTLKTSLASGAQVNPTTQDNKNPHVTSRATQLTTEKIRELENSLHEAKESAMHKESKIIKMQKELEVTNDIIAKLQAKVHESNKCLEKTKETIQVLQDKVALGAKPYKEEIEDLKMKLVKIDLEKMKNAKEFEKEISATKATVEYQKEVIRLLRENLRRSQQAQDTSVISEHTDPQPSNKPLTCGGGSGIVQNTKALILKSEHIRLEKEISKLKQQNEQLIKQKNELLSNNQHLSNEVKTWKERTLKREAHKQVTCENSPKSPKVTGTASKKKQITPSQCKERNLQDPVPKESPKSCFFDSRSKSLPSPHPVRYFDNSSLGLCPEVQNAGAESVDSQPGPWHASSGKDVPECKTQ
# [17] = test system: Rattus norvegicus; assay: Acute toxicity in rat at 15 mg/kg, iv; format: organism-based; set-up: dose 15 mg/kg, route intravenous; conditions: in vivo
# [18] = Toxicity in human A2780 cells xenografted clr:NU/NU-nuBR mouse assessed as maximum tolerated dose; format: organism-based; conditions: in vivo
# How it was run: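 Maximum tolerated dose was set in protocols in naive mice that varied dose, vehicle and frequency, with survival as the end point and peripheral blood counts tracked. The schedule was sc injection every 4 days × 3 in saline acidified to pH 4.0, 100 µL per dose.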
# [19] = Clearance in dog at 0.4 mg/kg, iv; format: ADME, organism-based, Canis lupus familiaris; set-up: dose 0.4 mg/kg, route intravenous; conditions: in vivo
# [20] = test system: A2780; assay: Induction of mitotic arrest in human A2780 cells expressing MDR1 after 16 hrs; format: functional, cell-based; conditions: A2780, 16 h
smiles,measurement,setting,value
CN1CC[C@H](N(C)C(=O)N2CC(c3cc(F)ccc3F)=C[C@@]2(CO)c2ccccc2)[C@H](F)C1,MTD at 24 h,[1],12 mg/kg
same,Activity,[2],inactive
same,Activity,[3],Toxic
same,half-life,[4],1 h
same,pIC50,[5],< 4.30
same,pIC50,[6],< 4.30
same,pIC50,[7],< 4.30
same,solubility,[8],> 50 mg/mL
same,EC90,[9],0.094 µM
same,half-life,[10],2 h
same,half-life,[11],1 h
same,Vd,[12],1.6 L/kg
same,Ratio,[13],4.5
same,Vd,[14],2.3 L/kg
same,Activity,[15],90%
same,pIC50,[16],< 4.30
same,Activity,[17],Non-toxic
same,MTD,[18],100 mg/kg
same,clearance,[19],15.1 mL/min/kg
same,pEC50,[20],8.28
